Data reported in ChEMBL document CHEMBL2169845 (J Med Chem, 2012).
The source made the active and inactive calls.

Columns and labels:
[1] = Inhibition of c-terminally truncated N-terminal 8xHis-tagged human Bcl-xL deletion mutant expressed in Escherichia coli BL21 (DE3) after 2 hrs by fluorescence polarization assay
[2] = Cytotoxicity against human NCI-H146 cells assessed as growth inhibition after 4 days by WST-8 assay; assay type: functional, cell-based; conditions: NCI-H146, 96 h
NCI-H1417 = assay: Cytotoxicity against human H1417 cells assessed as growth inhibition after 4 days by WST-8 assay; assay type: functional, cell-based; conditions: NCI-H1417, 96 h
[3] = target: T1, Apoptosis regulator Bcl-2 (Homo sapiens, UniProt P10415)
[4] = target: T1, Apoptosis regulator Bcl-2; assay: Inhibition of N-terminal 6xHis-tagged human Bcl-2 expressed in Escherichia coli BL21 (DE3) after 2 hrs by fluorescence polarization assay
[5] = Antitumor activity against human NCI-H146 cells xenografted in SCID mouse assessed as tumor free incidence at 25 mg/kg, iv measured on day 58 post tumor implantation; assay type: functional
Outline: (§1)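 SCID mice bearing H146 xenografts randomized at 40–110 mm3 tumor volume (mean 70 mm3), 8 per group. Dosed intravenously, daily, 5 days a week for 2 weeks, with a vehicle control group. Tumor size and body weight measured 3 times weekly during dosing and twice weekly afterwards. Tumor volumes reported as mean ± SEM.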

NCI-H146 [6] = assay: Antitumor activity against human NCI-H146 cells xenografted in SCID mouse assessed as tumor regression at 25 mg/kg, iv administered 5 days per week for 2 weeks; assay type: functional, organism-based; design: dose 25 mg/kg; outline: as §1
NCI-H146 [7] = assay: Induction of apoptosis in human NCI-H146 cells xenografted in SCID mouse assessed as caspase 3 cleavage at 25 mg/kg, iv after 3 to 24 hrs by Western blot analysis; assay type: functional, organism-based; design: dose 25 mg/kg
Outline: (§2)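 SCID mice bearing H146 xenografts (100–200 mm3) received one i.v. dose, with a vehicle control group. Tumors harvested at 3, 6 and 24 h. PARP cleavage and caspase-3 cleavage assessed by Western blot.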

NCI-H146 [8] = assay: Induction of apoptosis in human NCI-H146 cells xenografted in SCID mouse assessed as PARP cleavage at 25 mg/kg, iv after 3 to 6 hrs by Western blot analysis; assay type: functional, organism-based; design: dose 25 mg/kg; outline: as §2
Mus musculus [9] = assay: Toxicity in SCID mouse assessed as body weight loss at 50 mg/kg, iv administered 5 days per week for 2 weeks relative to vehicle-treated control; assay type: organism-based; design: dose 50 mg/kg, route intravenous; conditions: in vivo
Outline: (§3)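 Tolerability tested in SCID mice given daily i.v. doses, 5 days a week for 2 weeks. Body weight loss tracked against a 10% threshold.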

Mus musculus [10] = assay: Toxicity in SCID mouse assessed as body weight loss at 25 mg/kg, iv administered 5 days per week for 2 weeks relative to vehicle-treated control; assay type: organism-based; design: dose 25 mg/kg, route intravenous; conditions: in vivo; outline: as §3
NCI-H146 [11] = assay: Antitumor activity against human NCI-H146 cells xenografted in SCID mouse assessed as tumor free incidence at 25 mg/kg, iv measured on day 47 post tumor implantation; assay type: functional, organism-based; design: dose 25 mg/kg; outline: as §1
[12] = Toxicity in iv dosed SCID mouse administered 5 days per week for 2 weeks; assay type: organism-based; conditions: in vivo
NCI-H146 [13] = assay: Induction of apoptosis in human NCI-H146 cells assessed as caspase 3 activation at 10 nM after 24 hrs by Western blot analysis; assay type: functional, cell-based
Outline: (§4)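 H146 cells treated for 24 hr, then lysed on ice for 20 min in RIPA buffer with PMSF and protease inhibitors. Cleared lysates normalized by protein assay and run on 4–20% SDS-PAGE, then blotted to PVDF. Probed with rabbit antibodies to PARP and caspase-3 (cleaved forms detected), GAPDH as loading control, with HRP chemiluminescence detection.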

NCI-H146 [14] = assay: Induction of apoptosis in human NCI-H146 cells assessed as PARP cleavage at 10 nM after 24 hrs by Western blot analysis; assay type: functional, cell-based; outline: as §4
NCI-H146 [15] = assay: Induction of apoptosis in human NCI-H146 cells assessed as cell viability at 10 nM after 24 hrs by trypan blue exclusion assay; assay type: functional; conditions: NCI-H146, 24 h, read-out: Activity
Outline: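 H146 small-cell lung cancer cells exposed to serial compound concentrations for 24 hr, then collected and stained with trypan blue. Blue-stained or morphologically unhealthy cells were scored as dead, with at least 100 cells counted per sample.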

NCI-H146 [16] = assay: Induction of apoptosis in human NCI-H146 cells assessed as cell viability after 24 hrs by trypan blue exclusion assay; assay type: functional, cell-based
Outline: (§5)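 H146 cells exposed to a range of compound concentrations for 24 hr, then harvested and stained with trypan blue. Cells staining blue or looking morphologically unhealthy were scored as dead. At least 100 cells counted per sample.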

NCI-H146 [17] = assay: Induction of apoptosis in human NCI-H146 cells assessed as cell viability at 30 to 100 nM after 24 hrs by trypan blue exclusion assay; assay type: functional; outline: as §5
NCI-H146 [18] = assay: Induction of apoptosis in human NCI-H146 cells assessed as caspase 3 activation at 30 nM after 24 hrs by Western blot analysis; assay type: functional, cell-based; outline: as §4
NCI-H146 [19] = assay: Induction of apoptosis in human NCI-H146 cells assessed as PARP cleavage at 30 nM after 24 hrs by Western blot analysis; assay type: functional, cell-based; outline: as §4

T1 sequence (P10415 whole entry): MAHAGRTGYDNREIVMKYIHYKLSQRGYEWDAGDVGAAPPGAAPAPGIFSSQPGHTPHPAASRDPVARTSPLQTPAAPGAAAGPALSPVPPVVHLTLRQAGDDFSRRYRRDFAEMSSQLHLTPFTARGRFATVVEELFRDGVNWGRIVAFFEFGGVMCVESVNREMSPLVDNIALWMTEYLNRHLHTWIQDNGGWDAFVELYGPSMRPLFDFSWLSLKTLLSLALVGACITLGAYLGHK

| Structure (SMILES) | IC50 [1] [nM] | Ki [3] [nM] | IC50 [4] [nM] | other results |
| --- | --- | --- | --- | --- |
| COc1cccc(S(=O)(=O)Nc2ccc(N3CCN(c4cccc(-c5c(C(=O)NCCCN6CCN(C)CC6)c(C)n(C)c5-c5ccc(Cl)cc5)c4)CC3)cc2)c1 | 2160 | – | – | – |
| CCc1cccc(S(=O)(=O)Nc2ccc(N3CCN(c4cccc(-c5c(C(=O)NCCCN6CCN(C)CC6)c(C)n(C)c5-c5ccc(Cl)cc5)c4)CC3)cc2)c1 | 1950 | – | – | – |
| Cc1c(C(=O)NCCCN2CCN(C)CC2)c(-c2cccc(N3CCN(c4ccc(NS(=O)(=O)c5cccc(Br)c5)cc4)CC3)c2)c(-c2ccc(Cl)cc2)n1C | 499 | – | – | – |
| Cc1c(C(=O)O)c(-c2cccc(N3CCN(c4ccc(NS(=O)(=O)c5ccc(N[C@H](CCN6CC(O)C6)CSc6ccccc6)c(S(=O)(=O)C(F)(F)F)c5)cc4)CC3)c2)c(-c2ccc(Cl)cc2)n1C | 10.5 | 1.7 | 7.7 | IC50 [2]: 241 nM; IC50 (NCI-H1417): 299 nM |
| Cc1c(C(=O)NCCCN2CCN(C)CC2)c(-c2cccc(N3CCN(c4ccc(NS(=O)(=O)c5cccc(F)c5)cc4)CC3)c2)c(-c2ccc(Cl)cc2)n1C | 1310 | – | – | – |
| Cc1c(C(=O)NCCCN2CCN(C)CC2)c(-c2cccc(N3CCN(c4ccc(NS(=O)(=O)c5cccc([N+](=O)[O-])c5)cc4)CC3)c2)c(-c2ccc(Cl)cc2)n1C | 131 | – | – | – |
| CCn1c(C)c(C(=O)O)c(-c2cccc(N3CCN(c4ccc(NS(=O)(=O)c5ccc(N[C@H](CCN6CCC(O)CC6)CSc6ccccc6)c(S(=O)(=O)C(F)(F)F)c5)cc4)CC3)c2)c1-c1ccc(Cl)cc1 | 6 | 1.2 | 5.4 | Activity [5]: 71%; Activity (NCI-H146 [6]): Active; Activity (NCI-H146 [7]): Active; Activity (NCI-H146 [8]): Active; Activity (Mus musculus [9]): > 10%; Activity (Mus musculus [10]): < 10%; Activity (NCI-H146 [11]): Active; MTD at 2 weeks [12]: 25 mg/kg; Activity (NCI-H146 [13]): Active; Activity (NCI-H146 [14]): Active; viability at 0.01 µM (NCI-H146 [15]): > 50%; Activity (NCI-H146 [16]): Dose-dependent effect; IC50 [2]: 22 nM; IC50 (NCI-H1417): 21 nM |
| Cc1c(C(=O)NCCCN2CCN(C)CC2)c(-c2cccc(N3CCN(c4ccc(NS(=O)(=O)c5cccc(S(=O)(=O)C6CC6)c5)cc4)CC3)c2)c(-c2ccc(Cl)cc2)n1C | 1040 | – | – | – |
| CN(C)CC[C@H](CSc1ccccc1)Nc1ccc(S(=O)(=O)NC(=O)c2ccc(N3CCN(Cc4ccccc4-c4ccc(Cl)cc4)CC3)cc2)cc1[N+](=O)[O-] [ABT 737] | – | – | – | Activity (NCI-H146 [17]): >50%; Activity (NCI-H146 [16]): Dose-dependent effect |
| CC1(C)CCC(c2ccc(Cl)cc2)=C(CN2CCN(c3ccc(C(=O)NS(=O)(=O)c4ccc(N[C@H](CCN5CCOCC5)CSc5ccccc5)c(S(=O)(=O)C(F)(F)F)c4)cc3)CC2)C1 [NAVITOCLAX] | – | – | – | Activity (NCI-H146 [18]): Active; Activity (NCI-H146 [19]): Active; Activity (NCI-H146 [17]): >50%; Activity (NCI-H146 [16]): Dose-dependent effect |
| CCCn1c(C)c(C(=O)O)c(-c2cccc(N3CCN(c4ccc(NS(=O)(=O)c5ccc(N[C@H](CCN6CCC(O)CC6)CSc6ccccc6)c(S(=O)(=O)C(F)(F)F)c5)cc4)CC3)c2)c1-c1ccc(Cl)cc1 | 8.2 | 7.5 | 30.1 | IC50 [2]: 128 nM; IC50 (NCI-H1417): 105 nM |
| Cc1c(C(=O)O)c(-c2cccc(N3CCN(c4ccc(NS(=O)(=O)c5ccc(N[C@H](CCN(C)C)CSc6ccccc6)c(S(=O)(=O)C(F)(F)F)c5)cc4)CC3)c2)c(-c2ccc(Cl)cc2)n1C | 5.1 | 2.1 | 9.2 | – |

Further lines, with some results ahead:

| IC50 [1] [nM] | Ki [3] [nM] | IC50 [4] [nM] | Structure (SMILES) | other results |
| --- | --- | --- | --- | --- |
| 954 | – | – | CCS(=O)(=O)c1cccc(S(=O)(=O)Nc2ccc(N3CCN(c4cccc(-c5c(C(=O)NCCCN6CCN(C)CC6)c(C)n(C)c5-c5ccc(Cl)cc5)c4)CC3)cc2)c1 | – |
| 3650 | – | – | CCOc1cccc(S(=O)(=O)Nc2ccc(N3CCN(c4cccc(-c5c(C(=O)NCCCN6CCN(C)CC6)c(C)n(C)c5-c5ccc(Cl)cc5)c4)CC3)cc2)c1 | – |
| 1920 | – | – | Cc1c(C(=O)NCCCN2CCN(C)CC2)c(-c2cccc(N3CCN(c4ccc(NS(=O)(=O)c5cccc(S(C)(=O)=O)c5)cc4)CC3)c2)c(-c2ccc(Cl)cc2)n1C | – |
| 3730 | – | – | Cc1c(C(=O)NCCCN2CCN(C)CC2)c(-c2cccc(N3CCN(c4ccc(NS(=O)(=O)c5ccccc5)cc4)CC3)c2)c(-c2ccc(Cl)cc2)n1C | – |
| 21.8 | 4.6 | 18.6 | Cc1c(C(=O)O)c(-c2cccc(N3CCN(c4ccc(NS(=O)(=O)c5ccc(N[C@H](CCN6CCC(C)(O)CC6)CSc6ccccc6)c(S(=O)(=O)C(F)(F)F)c5)cc4)CC3)c2)c(-c2ccc(Cl)cc2)n1C | IC50 [2]: 171 nM; IC50 (NCI-H1417): 179 nM |
| – | < 1 | – | Cc1c(C(=O)O)c(-c2cccc(N3CCN(c4ccc(NS(=O)(=O)c5ccc(N[C@H](CCN(C)C)CSc6ccccc6)c([N+](=O)[O-])c5)cc4)CC3)c2)c(-c2ccc(Cl)cc2)n1C | – |
| 6.3 | 20 | 78.2 | CCCCn1c(C)c(C(=O)O)c(-c2cccc(N3CCN(c4ccc(NS(=O)(=O)c5ccc(N[C@H](CCN6CCC(O)CC6)CSc6ccccc6)c(S(=O)(=O)C(F)(F)F)c5)cc4)CC3)c2)c1-c1ccc(Cl)cc1 | IC50 [2]: 128 nM; IC50 (NCI-H1417): 97 nM |
| 12.1 | 3.8 | 15.6 | Cc1c(C(=O)O)c(-c2cccc(N3CCN(c4ccc(NS(=O)(=O)c5ccc(N[C@H](CCN6CCCCC6)CSc6ccccc6)c(S(=O)(=O)C(F)(F)F)c5)cc4)CC3)c2)c(-c2ccc(Cl)cc2)n1C | IC50 [2]: 133 nM; IC50 (NCI-H1417): 171 nM |
| 744 | – | – | Cc1c(C(=O)NCCCN2CCN(C)CC2)c(-c2cccc(N3CCN(c4ccc(NS(=O)(=O)c5cccc(C(C)(C)C)c5)cc4)CC3)c2)c(-c2ccc(Cl)cc2)n1C | – |
| 1990 | – | – | Cc1cccc(S(=O)(=O)Nc2ccc(N3CCN(c4cccc(-c5c(C(=O)NCCCN6CCN(C)CC6)c(C)n(C)c5-c5ccc(Cl)cc5)c4)CC3)cc2)c1 | – |
| 1060 | – | – | Cc1c(C(=O)NCCCN2CCN(C)CC2)c(-c2cccc(N3CCN(c4ccc(NS(=O)(=O)c5cccc(Cl)c5)cc4)CC3)c2)c(-c2ccc(Cl)cc2)n1C | – |
| 1650 | – | – | Cc1c(C(=O)NCCCN2CCN(C)CC2)c(-c2cccc(N3CCN(c4ccc(NS(=O)(=O)c5cccc(OC(F)(F)F)c5)cc4)CC3)c2)c(-c2ccc(Cl)cc2)n1C | – |
| 16.5 | 1.7 | 7.5 | Cc1c(C(=O)O)c(-c2cccc(N3CCN(c4ccc(NS(=O)(=O)c5ccc(N[C@H](CCN6CCC6)CSc6ccccc6)c(S(=O)(=O)C(F)(F)F)c5)cc4)CC3)c2)c(-c2ccc(Cl)cc2)n1C | IC50 [2]: 86 nM; IC50 (NCI-H1417): 126 nM |
| 10.7 | 1.8 | 8.3 | Cc1c(C(=O)O)c(-c2cccc(N3CCN(c4ccc(NS(=O)(=O)c5ccc(N[C@H](CCN6CCCC6)CSc6ccccc6)c(S(=O)(=O)C(F)(F)F)c5)cc4)CC3)c2)c(-c2ccc(Cl)cc2)n1C | IC50 [2]: 87 nM; IC50 (NCI-H1417): 106 nM |
| 1050 | – | – | Cc1c(C(=O)NCCCN2CCN(C)CC2)c(-c2cccc(N3CCN(c4ccc(NS(=O)(=O)c5cccc(OC(C)C)c5)cc4)CC3)c2)c(-c2ccc(Cl)cc2)n1C | – |
| 10.8 | 14.1 | 55.2 | Cc1c(C(=O)O)c(-c2cccc(N3CCN(c4ccc(NS(=O)(=O)c5ccc(N[C@H](CCN6CCOCC6)CSc6ccccc6)c(S(=O)(=O)C(F)(F)F)c5)cc4)CC3)c2)c(-c2ccc(Cl)cc2)n1C | – |
